Assay results of several laboratories.
Compare with care: the assays were run in different laboratories.
RET: Proto-oncogene tyrosine-protein kinase receptor Ret (RET, Homo sapiens, UniProt P07949)
RET V804M: Proto-oncogene tyrosine-protein kinase receptor Ret (RET, Homo sapiens, UniProt P07949, V804M)
RET M918T: Proto-oncogene tyrosine-protein kinase receptor Ret (RET, Homo sapiens, UniProt P07949, M918T)
RET V804L: Proto-oncogene tyrosine-protein kinase receptor Ret (RET, Homo sapiens, UniProt P07949, V804L)

`Cc1ccc(Nc2nccc(N(C)c3ccc4c(C)n(C)nc4c3)n2)cc1S(N)(=O)=O` gave a remaining signal of 25.7% (RET; cell-free assay; 0.5 µM).
With `Cc1ccc(NC(=O)Nc2ccc(Nc3cc(-n4ccnc4)nc(C)n3)cc2)c(C)c1` the remaining activity was 68.1% (RET; enzyme activity; inhibitor; radiometric; 10 µM).
`O=C1Nc2ccc(Cl)cc2C1=Cc1cc(Cl)c(O)c(Cl)c1` has a remaining signal of 80.4% (RET; cell-free assay; 0.5 µM).
The remaining binding of `C[C@H]1CCN(c2nccc(-c3cnn4ncccc34)n2)C1` is reported as 84% (RET V804M; binding; 1 µM).
The remaining binding of `COCCOc1nc(-c2ccc(Cl)nc2)nc2c1CN(C(=O)c1ncn3ccccc13)CC2` is reported as 89% (RET V804M; cell-free assay; competition with immobilised ligand; 0.1 µM).
For `CCCOc1ccc(OC)c(F)c1C(=O)c1ccc(C(=O)N[C@@H]2CNC[C@H]2NC(=O)c2ccc3[nH]ncc3c2)cc1`, the remaining activity was 4% (RET V804M; enzyme activity; inhibitor; 10 µM).
With `CO[C@]1(C(=O)N[C@@H](C)c2ccc(-n3cc(F)cn3)nc2)CC[C@H](c2nc(C)cc(Nc3cc(C)[nH]n3)n2)CC1` the ΔTm was 14.2 °C (Proto-oncogene tyrosine-protein kinase receptor Ret (RET, Homo sapiens, UniProt P07949, K758M); thermal stability; DSF; 10 µM).
`Cc1ccc(NC(=O)Nc2cc3c(cc2Oc2ccccc2)n(C)c(=O)n3C)cc1C` has a remaining activity of 128% (RET; enzyme activity; inhibitor; radiometric; 10 µM).
`Cc1cnc(NC2CCOCC2)nc1-n1cnc(C(=O)NC(CN)c2cc(F)cc(Cl)c2)c1` (stereo not shown) has a remaining activity of 111% (RET; enzyme activity; inhibitor; radiometric; 1 µM).
For `COc1ccc(CN2C3CC2CN(c2ccc(-c4cc(OCC(C)(C)O)cn5ncc(C#N)c45)cn2)C3)cn1`, the ΔTm was 8.7 °C (Proto-oncogene tyrosine-protein kinase receptor Ret (RET, Homo sapiens, UniProt P07949, L760A); thermal stability; DSF; 10 µM).
With `CN(CCCC(F)(F)F)c1nccc(-c2cnn3ncccc23)n1` the remaining binding was 99% (RET M918T; binding; 1 µM).
The inhibition of `COc1cc2ncnc(Nc3ccc(Oc4ccccc4)c(C)c3C)c2cc1OC` is reported as 17% (RET; enzyme activity; inhibitor; 1 µM).
The remaining binding of `CCOCCn1cc(C(=O)Nc2ccc(-n3nc(-c4cccnc4)cc3C(F)(F)F)cn2)ccc1=O` is reported as 83% (RET; cell-free assay; competition with immobilised ligand; 1 µM).
`N[C@H]1CCN(c2nccc(-c3cnn4ncccc34)n2)C1` gave a remaining binding of 93% (RET V804L; binding; 1 µM).
The remaining binding of `Nc1cnc(N2CCc3cc(S(=O)(=O)Nc4c(F)cc(Cl)cc4F)cc(N4CCCC4=O)c32)nc1` is reported as 89% (RET; cell-free assay; competition with immobilised ligand; 1 µM).
With `Cc1ccc(C(=O)Nc2ccc(CN3CCN(C)CC3)c(C(F)(F)F)c2)cc1C#Cc1cnc2cccnn12` the remaining activity was 8.4% (RET V804M; enzyme activity; 23.5 nM).
`O=S(=O)(NC1CCC(c2cc(F)ccc2F)(S(=O)(=O)c2ccc(Cl)cc2)CC1)C(F)(F)F` (stereo not shown) gave a remaining binding of 100% (RET V804M; cell-free assay; competition with immobilised ligand; 1 µM).
The remaining binding of `CN(C)c1nccc(-c2cnn3ncccc23)n1` is reported as 97% (RET M918T; binding; 1 µM).
For `C=CC(=O)Nc1cc(Nc2nccc(Nc3cc(Cl)c(F)cc3C(C)(C)O)n2)c(OC)cc1N1CC[C@@H](N(C)C)C1`, the inhibition was -6% (RET V804M; enzyme activity; inhibitor; 1 µM).
`c1cnn2ncc(-c3ccnc(N4CCC45COC5)n3)c2c1` gave a remaining binding of 100% (RET V804M; binding; 1 µM).
The remaining activity of `COc1cccc(Nc2nc(C)c(C(=O)Nc3ccc4c(c3)OCO4)s2)c1` is reported as 129% (RET; enzyme activity; inhibitor; radiometric; 0.1 µM).
For `Cc1cc(C)c(-n2ccn3nc(-c4cccnc4)cc23)cc1NC(=O)c1cc(C#N)cc(S(F)(F)(F)(F)F)c1`, the remaining binding was 93.6% (RET V804L; cell-free assay; competition with immobilised ligand; 0.1 µM).
With `Nc1ncnc2occ(-c3ccc(NC(=O)Nc4cc(C(F)(F)F)ccc4F)cc3)c12` the remaining signal was 0% (RET V804L; cell-free assay; 20 µM).
For `CNC(=O)c1cc(Oc2ccc(NC(=O)Nc3ccc(Cl)c(C(F)(F)F)c3)cc2)ccn1`, the remaining signal was 1.78% (RET; cell-free assay; 0.5 µM).
The remaining binding of `Cc1c(NC(=O)c2cc(C(N)=O)nc3cc(F)ccc23)c(C(F)(F)F)nn1Cc1ccc(C(C)(C)C)cc1` is reported as 100% (RET V804M; cell-free assay; competition with immobilised ligand; 1 µM).
With `Cc1ccc(NC(=O)c2ccc(C)c(C(F)(F)F)c2)cc1C#Cc1nn(C2CCC(O)CC2)c2ncnc(N)c12` (stereo not shown) the remaining signal was -2% (RET V804M; cell-free assay; 10 µM).
The remaining binding of `CC1CCCN1c1nccc(-c2cnn3ncccc23)n1` (stereo not shown) is reported as 85% (RET V804L; binding; 1 µM).
With `O=C(Nc1cccnn1)N1CCC(=Cc2cccc(Oc3ccc(C(F)(F)F)cn3)c2)CC1` the remaining binding was 100% (RET V804M; cell-free assay; competition with immobilised ligand; 1 µM).
With `CC/C(=N\NC(=O)NCc1cccc(O)c1)c1ccc(O)c(C)c1O` the inhibition was 6.2% (Proto-oncogene tyrosine-protein kinase receptor Ret (RET, Homo sapiens, UniProt P07949, S891A); enzyme activity; inhibitor; 0.1 µM).
The activity vs control of `Cc1cc(NC(=O)c2cccc3cc(-c4cccc5[nH]nc(N)c45)ccc23)ccc1F` is reported as 116% (RET V804L; enzyme activity; inhibitor; 0.1 µM).
With `COC(=O)c1cccc(NC(=O)Nc2cc(C)c3nc(NC(=O)c4ccccc4)sc3c2)c1` the remaining activity was 103% (RET; enzyme activity; inhibitor; radiometric; 10 µM).
The remaining binding of `CC(=O)Nc1c(C(C)=O)c(=O)n(C)c2nc(-c3ccc(Cl)cc3Cl)c(-c3ccc(Cl)cc3)cc12` is reported as 100% (RET; cell-free assay; competition with immobilised ligand; 1 µM).
The remaining activity of `O=C(COc1ccc(Cl)cc1C(=O)Nc1ccccc1)Nc1cc(Cl)ccc1-n1cncn1` is reported as 107% (RET; enzyme activity; inhibitor; radiometric; 0.1 µM).
`Cc1ccc(C(=O)NCc2ccsc2)cc1C#Cc1cn(C(C)C)c2ncnc(N)c12` gave an activity vs control of 4% (RET; enzyme activity; inhibitor; 1 µM).
For `COc1cc(NC(=O)Nc2cccc(Br)c2)cc2sc(NC(=O)c3ccccc3)nc12`, the remaining activity was 127% (RET; enzyme activity; inhibitor; radiometric; 10 µM).
With `COc1cc(-c2cc(-c3ccc(N4CCNCC4)cc3)cnc2N)cc(OC)c1OC` the inhibition was 13% (Proto-oncogene tyrosine-protein kinase receptor Ret (RET, Homo sapiens, UniProt P07949, Y791F); enzyme activity; inhibitor; 1 µM).
`Cc1cc(NC(=O)Nc2ccc(F)cc2)cc2sc(NC(=O)c3ccccc3)nc12` gave a remaining activity of 146% (RET; enzyme activity; inhibitor; radiometric; 0.1 µM).
The remaining signal of `CCN(CC)CCNC(=O)c1c(C)[nH]c(/C=C2\C(=O)Nc3ccc(F)cc32)c1C` is reported as 3.43% (RET; cell-free assay; 0.5 µM).
`CCOc1ccccc1NC(=O)Nc1cc(OC)c2nc(NC(=O)c3ccccc3)sc2c1` has a remaining activity of 118% (RET; enzyme activity; inhibitor; radiometric; 0.1 µM).
For `O=C1NC(=O)c2cc(Nc3ccc(F)cc3)c(Nc3ccc(F)cc3)cc21`, the remaining signal was 104% (RET; cell-free assay; 0.5 µM).
